Experiment: Toxicity liver stage against HepG2, at 10uM
Format: cell-based
Set-up: test concentration 10 uM, cell line HepG2-A16-CD81EGFP
Details: human, HepG2-A16-CD81EGFP cells; read-out: INHIBITION
Outline: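 Uninfected HepG2-A16-CD81EGFP cells, 3 × 10^3 per well, 1536-well, plated on prespotted compound at 10 μM final, parasite-free screening media added to match infected plates; puromycin 10 μM positive, DMSO 0.5% negative; run in parallel with 48 h PbLuc assay at 37 °C, 5% CO2; viability by CellTiter-Glo luminescence, normalized to controls.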

Structure (SMILES) | cytotoxicity at 10 µM [%]
CSc1nnc(N(CCC#N)CCC#N)s1 | 8.95
CCCS(=O)(=O)NC(C)C(=O)NCc1ccc(N2CCCC2)nc1 (stereo unspecified) | -11.8
COc1ccc(CN2CC[C@H](c3nnc(-c4ccco4)o3)C2)cc1 | 0.0623
Cc1cc(C)cc(NC(=O)c2cnc(N3CCN(C)CC3)nc2C)c1 | -15.5
CCOC(=O)C1CC2(CCOCC2)N2CCC(=O)N12 (stereo unspecified) | 2.39
COC1CN(C(=O)COC(C)=O)CCC(=O)N(C)c2ccccc21 (stereo unspecified) | -3.03
COc1ccccc1N1CCN(c2nc(N)nc3[nH]cnc23)CC1 | 2.77
Cc1c(C(=O)N2CCNC(=O)C2)sc2nc[nH]c(=O)c12 | 0.709
CCOc1ccc(S(=O)(=O)NCCCc2ccc(N(C)C)cc2)cc1F | -5.67
COC(=O)c1ccc(C(=O)N2CCC(c3nnc(C)s3)CC2)cc1 | 4.95
CNC(=O)c1ccc2c(OC)n(C)nc2c1 | -2.43
O=C(NCCc1ccncc1)[C@H]1C[C@@H]2CCN(c3nncs3)C[C@H]2O1 | 4.36
CCn1cc(NC(=O)C2CCC(=O)N2Cc2ccco2)cn1 (stereo unspecified) | -0.607
COc1cccc(O[C@H]2CCN(c3nc(C)cc(C)n3)CC[C@@H]2O)c1 | 2.58
Cc1ccc(S(=O)(=O)N2CC[C@@H]3C[C@H](NC(=O)c4ccncc4)[C@@H]32)cc1 | 0.385
CC(C)c1ccc(CC2(C)Cc3cc(CC(=O)O)ccc3O2)cc1 (stereo unspecified) | 6.65
Cn1ncc2ccc(C3CCCN(Cc4cccs4)C3)nc21 (stereo unspecified) | 1.88
COCc1ccc(C(=O)N2CCC(c3cc4ncc(C)nc4[nH]3)C2)cc1 (stereo unspecified) | -25.6
COc1ccccc1Oc1cncc(C2CCCN(CC(N)=O)C2)n1 (stereo unspecified) | -15.5
Cc1nccc(C2CCCCN2Cc2ccccc2)n1 (stereo unspecified) | -28.2
Cc1noc(C)c1-c1cc(C2CCNCC2)ccn1 | -16.6
CCc1cc(C(=O)N2CCC(c3cc4ncccc4cn3)CC2)on1 | -13
Cc1ccccc1CNC(=O)c1ccccc1-n1cc(CN)cn1 | -21

Structure (SMILES) | cytotoxicity at 10 µM [%]
Cc1cccnc1C(=O)N1C[C@@H]2CC[C@H](Oc3cccc(F)c3)[C@@H]2C1 | 0.297
CN1CCCC1c1ccnc(C(=O)N(C)C2CCCCC2)c1 (stereo unspecified) | -21.5
CN(C)C(=O)C1CN(Cc2ccsc2)CCN(S(C)(=O)=O)C1 (stereo unspecified) | 14.4
Cn1cc(CN2CCCC(CCCc3ccccn3)(C(N)=O)C2)cn1 (stereo unspecified) | -24.5
CNC(=O)C1(c2cnccn2)CCCN1C(=O)c1ccc(OC)cc1 (stereo unspecified) | -12.9
Cc1ncccc1Oc1nccnc1C1CCCN(C(C)C)C1 (stereo unspecified) | -10.1
COc1ccc(-n2cnc(Cl)c2CO)cc1 | 2.49
O=C(Nc1cnn(CC(F)F)c1)c1cccc(-n2cnnn2)c1 | 6.01
CN(CCCOc1ccccc1)Cc1nccn1C | 2.07
Cc1ccc(C(=O)NC2CCN(C(C)C)C2)c(=O)[nH]1 (stereo unspecified) | 5.26
NC(=O)C1CCCN1C(=O)c1cc(C2CC2)nc2ccc(F)cc12 (stereo unspecified) | 1.75
COc1cccc(C2CCCN2C(=O)c2ccc(=O)n(C)c2)c1 (stereo unspecified) | -1.72
Cc1nc(CNC(=O)NCC(F)(F)F)oc1C | -1.72
O=C(NC1CCS(=O)(=O)c2ccccc21)c1cccs1 (stereo unspecified) | -0.0399
CC(C)(CNC(=O)C1CCCN1S(C)(=O)=O)N1CCOCC1 (stereo unspecified) | 2.72
COc1cc(CNC(=O)Nc2nnc(C(F)(F)F)s2)ccc1O | -2.83
CCOC(=O)c1ccc(CNC(=O)c2ccncc2Cl)o1 | 6.93
Cc1cc(C(=O)N(C)C(C)CC(C)C)on1 (stereo unspecified) | -4.6
Cc1noc(C)c1NS(=O)(=O)c1cc(Cl)c(Cl)c(C(=O)O)c1 | 4.86
CCOCCC1(CNC(=O)c2ccncc2Cl)CCC1 | 5.38
COC(=O)NCC(=O)NCC(C)(C)c1cccc(Br)c1 | -3.01
CCNC(=O)COc1ccc(C(=O)NC(C)CCc2ccco2)cc1 (stereo unspecified) | 12.2
CC(C)c1noc(CCC(=O)NC(C)c2nnc3n2CCC3)n1 (stereo unspecified) | 2.59

Structure (SMILES) | cytotoxicity at 10 µM [%]
CCS(=O)(=O)N1CCC(NCC2CNc3cc(C)nn3C2)CC1 (stereo unspecified) | 0.286
CC(NC(=O)C1=NN(C)C(=O)CC1)c1ccc(Cl)cc1 (stereo unspecified) | -20.7
Cc1ccc(C)c(CC(=O)NC2(C#N)CCOCC2)c1 | 6.31
CCN(C1CCN(c2cccc(F)c2C(C)=O)CC1)S(C)(=O)=O | 5.17
N#Cc1ccc(N2CCC(NS(=O)(=O)c3cccs3)CC2)c(F)c1 | 20.5
Cc1cc(C)n(CC2CCCCN2C(=O)c2ccc3[nH]nnc3c2)n1 (stereo unspecified) | 2.52
CC(C)C1CCCN1C(=O)c1ccc(-n2ncc(C#N)c2N)cc1 (stereo unspecified) | -1.89
CCSc1ccc(C(=O)N2CCCCC2C(=O)N2CCCC2)cn1 (stereo unspecified) | 10.5
O=C(CCc1ccncc1)Nc1ccc(OCC2CCOCC2)cc1 | -2.98
O=C(c1ccc(F)c(F)c1)N1CCCCC1c1nc[nH]n1 (stereo unspecified) | -7.47
COCCC(=O)N1CCCC1c1cccc(C)c1C (stereo unspecified) | 5.79
C=C(C)CN1C(=O)CC(Cc2ccc(F)cc2)C1=O (stereo unspecified) | 1.62
CCCN1CCC(Nc2nc(CC)ns2)CC1 | -2.59
COCc1cccc(C(=O)N(C)Cc2ncc(C)c(OC)c2C)c1 | -13.1
O=C(Nc1ccccn1)C1CCN(Cc2cccc3c2OCCO3)CC1 | -0.586
CC(C)C(Sc1ccccc1)C(=O)N(C)Cc1nnc2n1CCC2 (stereo unspecified) | -12.5
CC(C)C(=O)N1CCC(NCc2c(C(C)C)nn(C)c2N(C)C)CC1 | 5.21
O=C1CCN(CCCS(=O)(=O)c2ccc(Cl)cc2)CCN1 | 2.43
CC(C)(C)OC(=O)N1CSC[C@@H]1C(=O)NCc1ccsc1 | 8.77
Cn1ncnc1NCc1ccc(Br)cc1 | -11.9
CCC(C)N(C)CCNC(=O)NCc1cccc(-n2cncn2)c1 (stereo unspecified) | -8.1
Cc1nc(C)n(C2CCCN(C(=O)CCc3ccncc3)C2)n1 (stereo unspecified) | -5.23
CCN1CC[C@@H]2OC[C@H](C(=O)NCc3cccs3)C[C@@H]2C1 | -106

Structure (SMILES) | cytotoxicity at 10 µM [%]
Cn1ncc2c1C(COCC1CC1)CN(Cc1ccco1)C2 (stereo unspecified) | -78.6
Cn1ccc(C(=O)NC2CCC23CCN(C(=O)N2CCCC2)CC3)c1 (stereo unspecified) | 2.01
Cc1cc2nc(C3CCCCC3)c(-c3ccnc(NCCO)n3)cn2n1 | -0.0295
Cc1cc(C(=O)N2CCC3(CC2)c2nc[nH]c2CCN3CC(C)C)no1 | 11.1
COC(=O)c1ccc(CNC2CC(=O)N(Cc3cccc(F)c3)C2)cc1 (stereo unspecified) | 4.43
COCc1nnc(C(=O)N(C)Cc2cnc3ccccn23)o1 | 1.69
CCn1cncc1C1CC(=O)Nc2c1c(C)nn2C (stereo unspecified) | -0.557
CC(C)N1CC(C(=O)N2CCc3c(nc(CC4CC4)[nH]c3=O)C2)CC1=O (stereo unspecified) | -8.25
Cc1cccc2[nH]c(C3CCN(C(=O)c4cnc[nH]c4=O)CC3)nc12 | 2.75
COc1cccc(C(=O)N2C[C@@H](CN(C)CCO)[C@@H](CO)C2)c1C | -4.17
CC(=O)NCCNC(=O)CCn1c(C)cc2ccccc21 | 6.26
CCC[C@H]1CN(C(=O)Cn2ccccc2=O)C[C@@H]1NS(C)(=O)=O | 11.1
O=C(CCCc1ccc(Cl)cc1)N1CCC(c2nnc[nH]2)CC1 | 18.3
CN(C)CCOc1cccc(CN2CCCC3(C2)CN(C)C(=O)O3)c1 (stereo unspecified) | -5.82
Cc1cc(C)cc(N2CCN(C(=O)C3CN(C)C(=O)N3)CC2=O)c1 (stereo unspecified) | -5.13
N#Cc1ccccc1CN1CCC(c2nccn2CC2CCC2)CC1 | -10.1
COCCn1cnnc1C(C)NC(=O)c1[nH]c2c(C)cc(C)cc2c1C (stereo unspecified) | -9.11
CC[C@@]1(O)CCN(C(=O)c2ccc(-n3cnnc3)cc2)C[C@H]1O | 3.86
Cc1cccc2c1nc(CCO)n2-c1ccc(NS(C)(=O)=O)nc1 | 2.34
CCNC(=O)N1CCC(Nc2nccc(NCC)n2)CC1 | -3.6
CC(C)NCC1(O)CCCN(CCC2CCCCC2)C1=O (stereo unspecified) | -2.53
CCC(C(=O)NC(C)(C)C)n1ccc2ncccc2c1=O (stereo unspecified) | 3.69
Nc1nnc(CCCNC(=O)c2ccc(C3CCCNC3)cc2)s1 (stereo unspecified) | -1.28

Structure (SMILES) | cytotoxicity at 10 µM [%]
Cc1nc(NCCSc2cnn[nH]2)c2cccnc2n1 | 2.98
CN1CCCC2(CCN(c3cccc(C#N)n3)C2)C1=O (stereo unspecified) | 3.61
O=C1CCC(=O)N1c1nn(Cc2ccccc2Cl)cc1Cl | -6.69
COCCCNC(=O)CN(C)C(=O)c1ccccc1O | -7.04
COCc1ccccc1CNCc1c(C(C)C)nn(C)c1N(C)C | -7.83
N#Cc1ccc(F)c(CN2CCCC2Cn2cccn2)c1 (stereo unspecified) | -7.69
CCc1ccc(O)c(C(=O)NC2CCN(C(=O)OC)CC2)c1 | 1.89
CC(Cn1ccnc1)NC(=O)C1(c2ccc(F)cc2)CC1 (stereo unspecified) | -9.62
Cc1nc(C2CCN(Cc3ncc[nH]3)CC2)no1 | -28
Cc1nocc1C(=O)N1CCOC2(COCCN(C(C)C)C2)C1 (stereo unspecified) | 10
Cc1nc2c(cc1C(=O)O)CCN(Cc1ccsc1)CC2 | 9.62
c1cncc(N2CCCn3nnc(COCC4CC4)c3C2)c1 | 5.5
CN(C)C(=O)N1CCC2(CC1)CCN(Cc1ccccn1)C2=O | 2.05
Cc1noc(C)c1CN1C[C@@H](N(C)Cc2ccco2)[C@H]2OCCC[C@H]21 | -70.9
CN(C)S(=O)(=O)N1CCC[C@]2(C[C@@H](Oc3ncccc3F)CO2)C1 | -82.2
CN(C)CCN1CCCC12CCN(C(=O)c1cccn1C)CC2 | -2.03
c1csc(CN2CCn3c(Cn4cncn4)cnc3C2)c1 | -71.7
c1csc(CN2CCc3nnc(COc4cncnc4)n3CC2)c1 | 2.49
CN(C)S(=O)(=O)N1C[C@H]2CC[C@@H](C1)N(Cc1ccc3c(c1)OCCO3)C2 | 4.52

From ChEMBL document CHEMBL4513216, “Probing the Open Global Health Chemical Diversity Library for Multistage-Active Starting Points for Next-Generation Antimalarials” (ACS Infect Dis, 2020)
